Here are results for 2 compounds from ChEMBL document CHEMBL4346667 (Eur J Med Chem, 2019).

Active and inactive are the calls of the source. No cut-off for these calls is given here. Some results are limits rather than exact numbers.

In one test the test system is HeLa. The test is described as follows: Antiproliferative activity against human HeLa cells assessed as reduction in cell viability after 48 hrs by MTT assay. The class given is functional, cell-based. The procedure, abridged: (§1)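 Cells grown at 37 °C, 5% CO2; HeLa, HepG2, H8, HL7702 in RPMI 1640 + 10% fetal calf serum, others in high-glucose DMEM + 10% fetal calf serum. Log-phase cells seeded at 4000-12000/well by doubling time. Attached cells were given 10-fold dilutions, 100 µM to 10 nM (DMSO 0.1% v/v), for 48 h. MTT (2 mg/mL) 4 h, formazan in DMSO, A492. IC50 from triplicate means.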
(Tetrazolium assays rely on reduction of a dye to a coloured formazan, in cell work by metabolically active cells.)

In the next test the test system is A549. The test is described as follows: Antiproliferative activity against human A549 cells assessed as reduction in cell viability after 48 hrs by MTT assay. The class given is functional, cell-based. Conditions: A549, 48 h. The procedure, abridged:
as §1

The next test addresses Tubulin. Put plainly: Binding affinity to tubulin (unknown origin) assessed as dissociation constant by SPR analysis. The class given is protein-complex assay, Homo sapiens. The procedure, abridged: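 Tubulin immobilised to about 800 mDeg. Injected at 60 µL/min for 300 s; PBS with 0.5% DMSO as running buffer. Measured at 25 °C, with dilution-corrected peak areas.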
Another test concerns HMEC. The test is described as follows: Antiproliferative activity against human HMEC cells assessed as reduction in cell viability after 48 hrs by MTT assay. The class given is functional, cell-based. The procedure, abridged:
as §1

Test [1] is described as follows: Binding affinity to alpha/beta tubulin complex (unknown origin). Further details: species or system Homo sapiens. The essentials:
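SPR assay: tubulin immobilized up to 800 mDeg (response units). Ligands were diluted two-fold from 80 µM to 2.5 µM in PBS with 0.5% (v/v) DMSO and injected at 60 µL/min for 300 s. Running buffer was PBS with 0.5% DMSO, at 25°C.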

Another test relates to MRC5. The test is described as follows: Antiproliferative activity against human MRC5 cells assessed as reduction in cell viability after 48 hrs by MTT assay. The class given is functional, cell-based. Conditions: MRC5, 48 h. The procedure, abridged:
as §1

Test [2] addresses T1, Tubulin (Sus scrofa) (UniProt P02554+P02550). The test is described as follows: Inhibition of porcine tubulin assembly assessed as tubulin growth inhibition incubated for 30 min by fluorometric analysis. It is filed as protein assay. The procedure, abridged:
(§2)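 This was a centrifugation assay of tubulin assembly. Tubulin was held at 4 °C with 0.9 mM GTP and 6 mM MgCl2, and aggregates were removed at 90000 g for 10 min at 4 °C. Ligands at 0.05–2 µM (1% DMSO) were incubated for 30 min at 37 °C. Supernatants and pellets were diluted 1:5, and tubulin was read fluorometrically (ex 280, em 323) against standards. The 50% inhibitory concentration came from inhibition curves, as the mean of three experiments.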

Test [3] has as its system MCF7. Put plainly: Cell cycle arrest in human MCF7 cells assessed as accumulation of cells at G2/M phase at >=250 nM after 24 hrs by propidium iodide double staining based flow cytometric analysis (reference value: 80%). It is filed as functional. The procedure, abridged: (§3)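 Log-phase cells seeded in 6-well plates and, once adhered, treated at 10-1000 nM; incubated in cycles of 6 h on/6 h off up to 48 h. Washed in cold PBS, fixed in 70% ethanol at -20 °C for at least 2 days. Stained with PI (50 µg/mL) 30 min on ice in the dark. 10,000 events on FL2-A vs FL2-W; G1/S/G2/M from DNA modelling. At least three repeats.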

A short description of test [4]: Antiproliferative activity against human H8 cells assessed as reduction in cell viability after 48 hrs by MTT assay. The class given is functional, cell-based. The essentials: as §1
For test [5], the target named is T1, Tubulin (Sus scrofa). Put plainly: Inhibition of porcine tubulin assembly assessed as tubulin growth inhibition at 2 uM incubated for 30 min by fluorometric analysis. It is filed as protein assay. The procedure, abridged: as §2
Test [6] deals with T2, Tubulin (Homo sapiens) (UniProt P68371+Q9H4B7+P0DPH7+P68366+Q13509+Q71U36+P04350+Q3ZCM7+P07437+P68363+Q9BQE3+Q6PEY2+Q13885+Q9BVA1+Q9BUF5). Put plainly: Ratio of Kd for colchicine to Kd for test compound for tubulin (unknown origin) by surface plasmon resonance analysis. The class given is protein-complex assay. The procedure, abridged: (§4)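 SPR binding to immobilised tubulin (up to 800 mDeg) was measured at 25 °C. Compounds were diluted two-fold from 80 to 2.5 µM in PBS with 0.5% DMSO. They were injected at 60 µL/min for 300 s, with PBS containing 0.5% DMSO as running buffer. Kd values came from the titration data.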
On the technique in general: SPR reads the build-up and loss of mass on a sensor chip optically.

Test [7] has as its target T2, Tubulin (Homo sapiens). The test is described as follows: Inhibition of tubulin polymerization in human HeLa cells assessed as cellular microtubule disorganization and H3 phosphorylation at 500 nM after 24 hrs by immunofluorescence based confocal microscopy. The class given is cell-based. The procedure, abridged: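 HeLa cells on glass coverslips were treated for 24 h at 25, 250 or 500 nM. They were fixed in 4% paraformaldehyde for 1 h and permeabilised with 0.2% Triton X-100 for 20 min. Anti-α-tubulin (1:50 in 2% BSA) was applied for 1 h at RT, then Alexa Fluor 488 anti-rabbit IgG (1:500) for 1 h, then DAPI for 20 min. Cells were imaged by fluorescence and confocal microscopy.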

The next test concerns L02. Put plainly: Antiproliferative activity against human HL7702 cells assessed as reduction in cell viability after 48 hrs by MTT assay. It is filed as functional, cell-based. Conditions: L02, 48 h. The procedure, abridged: as §1
For another test, the system named is HepG2. Put plainly: Antiproliferative activity against human HepG2 cells assessed as reduction in cell viability after 48 hrs by MTT assay. The class given is functional, cell-based. Conditions: HepG2, 48 h. The essentials:
as §1

Test [8] has as its system MCF7. The test is described as follows: Induction of apoptosis in human MCF7 cells at 250 nM after 48 hrs by Annexin V-FITC/propidium iodide staining-based flow cytometric analysis relative to control (reference value: 11.6%). The class given is functional. The procedure, abridged:
(§5)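 MCF7 cells were seeded in 6-well plates and exposed after adhering to graded concentrations for 48 h, in cycles of 6 h on and 6 h off. They were then stained with annexin V (1 µg/mL) and PI (0.5 µg/mL) in Ca2+-enriched binding buffer for 15 min in the dark at room temperature. Flow cytometry recorded 10,000 events, FL1 versus FL2. Apoptosis was taken as early plus late stage, with at least 3 repeats.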

Test [9] addresses T2, Tubulin (Homo sapiens). Put plainly: Ratio of Kd for PTOX to Kd for test compound for tubulin (unknown origin) by surface plasmon resonance analysis. It is filed as protein-complex assay. The essentials:
as §4

Test [10] concerns MCF7. Put plainly: Antiproliferative activity against human MCF7 cells assessed as reduction in cell viability after 48 hrs by MTT assay. The class given is functional, cell-based. Conditions: MCF7, 48 h. The essentials:
as §1

The subject of test [11] is MCF7. Put plainly: Induction of apoptosis in human MCF7 cells at 100 nM after 48 hrs by Annexin V-FITC/propidium iodide staining-based flow cytometric analysis relative to control (reference value: 11.6%). The class given is functional. The essentials:
as §5

Test [12] has as its system MCF7. Put plainly: Cell cycle arrest in human MCF7 cells assessed as accumulation of cells at G2/M phase at 100 nM after 24 hrs by propidium iodide double staining based flow cytometric analysis. The class given is functional. The procedure, abridged:
as §3
(In general: Flow cytometry measures light scatter and fluorescence of single cells or particles in a stream.)

Test [13] concerns MCF7. The test is described as follows: Induction of apoptosis in human MCF7 cells at 10 nM after 48 hrs by Annexin V-FITC/propidium iodide staining-based flow cytometric analysis relative to control (reference value: 11.6%). It is filed as functional. The procedure, abridged: as §5
Test [14] has as its system MCF7. Put plainly: Cell cycle arrest in human MCF7 cells assessed as accumulation of cells at G2/M phase at 250 to 500 nM after 24 hrs by propidium iodide double staining based flow cytometric analysis. The class given is functional. The essentials:
as §3

The subject of test [15] is MCF7. Put plainly: Induction of apoptosis in human MCF7 cells at 500 nM after 48 hrs by Annexin V-FITC/propidium iodide staining-based flow cytometric analysis relative to control (reference value: 11.6%). It is filed as functional. The essentials: as §5
For test [16], the system named is MCF7. The test is described as follows: Antitumor activity against human MCF7 cells xenografted in BALB/c nude mouse assessed as inhibition of tumor growth at 40 mg/kg administered for a week. The class given is functional. The procedure, abridged:
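Male BALB/c nude mice, 4 weeks old, 15-20 g. Log-phase MCF-7 cells in DMEM, 0.1 mL of 1×10^6 cells/mL, injected subcutaneously into the hind leg. Calipers twice weekly; at about 90 mm3, groups of 5. Vehicle was isotonic saline plus 0.005% DMSO. Injected at 40 mg/kg for a week; tumour volume recorded daily.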

Test [17] relates to MCF7. The test is described as follows: Induction of apoptosis in human MCF7 cells at 50 nM after 48 hrs by Annexin V-FITC/propidium iodide staining-based flow cytometric analysis relative to control (reference value: 11.6%). It is filed as functional. The procedure, abridged:
as §5

In test [18] the target is T2, Tubulin (Homo sapiens). The test is described as follows: Inhibition of tubulin polymerization in human HeLa cells assessed as contracted and rounded cells with disordered abnormal spindles and chromosomal misalignment at 500 nM after 24 hrs by immunofluorescence based confocal microscopy. It is filed as cell-based. The procedure, abridged: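 HeLa cells on glass coverslips were treated for 24 h at 25, 250 or 500 nM. They were fixed in 4% paraformaldehyde for 1 h and permeabilised with 0.2% Triton X-100 for 20 min. Cells were imaged by fluorescence and confocal microscopy.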

T1 sequence (P02550 whole entry, looked up): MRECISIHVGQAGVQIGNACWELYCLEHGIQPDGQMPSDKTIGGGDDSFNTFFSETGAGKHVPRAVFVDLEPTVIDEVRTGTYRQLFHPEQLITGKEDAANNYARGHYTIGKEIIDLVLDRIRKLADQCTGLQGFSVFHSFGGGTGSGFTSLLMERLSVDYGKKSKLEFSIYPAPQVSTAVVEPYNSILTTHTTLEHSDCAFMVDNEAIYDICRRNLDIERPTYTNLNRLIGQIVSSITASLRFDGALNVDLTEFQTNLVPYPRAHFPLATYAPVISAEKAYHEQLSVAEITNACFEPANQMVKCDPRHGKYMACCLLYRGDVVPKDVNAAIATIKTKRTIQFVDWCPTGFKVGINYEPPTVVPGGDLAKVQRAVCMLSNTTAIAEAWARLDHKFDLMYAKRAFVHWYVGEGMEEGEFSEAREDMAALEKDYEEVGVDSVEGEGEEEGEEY
T1 sequence (P02554 whole entry, looked up): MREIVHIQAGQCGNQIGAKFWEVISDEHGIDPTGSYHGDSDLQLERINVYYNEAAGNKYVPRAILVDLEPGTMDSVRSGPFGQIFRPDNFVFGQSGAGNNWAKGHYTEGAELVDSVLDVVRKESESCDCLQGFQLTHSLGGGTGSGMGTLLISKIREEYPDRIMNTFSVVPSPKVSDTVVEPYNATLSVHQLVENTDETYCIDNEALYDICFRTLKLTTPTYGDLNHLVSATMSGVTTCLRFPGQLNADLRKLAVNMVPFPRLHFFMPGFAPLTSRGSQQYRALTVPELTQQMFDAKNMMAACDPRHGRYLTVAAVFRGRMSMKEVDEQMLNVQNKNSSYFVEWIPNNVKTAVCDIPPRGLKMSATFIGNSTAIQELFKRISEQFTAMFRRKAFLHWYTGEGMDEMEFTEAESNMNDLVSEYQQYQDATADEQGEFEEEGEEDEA

`COc1cc([C@@H]2c3cc4c(cc3[C@@H](Nc3ccc5[nH]ncc5c3)[C@H]3COC(=O)[C@H]23)OCO4)cc(OC)c1OC`: the IC50 amounted to 200 nM in the test on HeLa; 200 nM in the test with A549; 81800 nM in the test on HMEC; 60800 nM in the test with MRC5; 98400 nM in test [4]; 50600 nM in the test with L02. For the same compound, the IC50 with HepG2 turned out to be 300 nM; in the test with MCF7 [10] it was 200 nM. Moreover, the Kd on Tubulin was 9100 nM. Moreover, the Ki in test [1] was determined as 60 nM. The GI50 at Tubulin (Sus scrofa) [2] was less than 100 nM. Also, the Activity with MCF7 [3] is 45%; in the test on MCF7 [8] it was 60%. Moreover, the inhibition on Tubulin (Sus scrofa) [5] was 79%. For the same compound, the Ratio on Tubulin (Homo sapiens) [6] turned out to be 2.2; on Tubulin (Homo sapiens) [9], 2.7. Besides, the inhibition result on Tubulin (Homo sapiens) [7] was “Active”.
`COc1cc([C@@H]2c3cc4c(cc3[C@@H](Nc3ccc5cc[nH]c5c3)[C@H]3COC(=O)[C@H]23)OCO4)cc(OC)c1OC`: the IC50 in the test on HeLa worked out at 80 nM; with A549, 80 nM; in the test on HMEC, 61600 nM; in the test on MRC5, 69100 nM; in test [4], 84500 nM; in the test with L02, 94600 nM. The IC50 is 100 nM in the test with HepG2 and 70 nM in the test on MCF7 [10]. For the same compound, on Tubulin, the equilibrium dissociation constant (Kd) worked out at 8100 nM. In addition, the Activity with MCF7 [11] is on record as 93.5%; in the test with MCF7 [12] it was 50%; with MCF7 [13], 10.5%; with MCF7 [14] it was 90%; with MCF7 [15] it was 94.9%; in the test on MCF7 [8], 92.4 - 93%. The Activity in the test on MCF7 [17] was found to be 20.1%. For the same compound, the Ki in [1] is 10 nM. Also, on Tubulin (Sus scrofa) [2], the GI50 is less than 100 nM. The inhibition on Tubulin (Sus scrofa) [5] stood at 88%. For the same compound, the figures for the Ratio at Tubulin (Homo sapiens) [6] and at Tubulin (Homo sapiens) [9] were 2.2 and 2.7, respectively. In addition, in the test on MCF7 [16], the inhibition in vivo at 40 mg/kg came out at 89.6%. Moreover, the inhibition result on Tubulin (Homo sapiens) [18] was “Active”.

The term IC50 denotes the concentration needed to halve the response being measured. Usually Kd stands for the concentration at which binding is half-saturated. The term Ki denotes the dissociation constant of the complex between target and ligand, obtained from inhibition or displacement. Higher therefore signals a looser hold on the target. What is called GI50 is the concentration giving 50% growth inhibition. As a reminder, the inhibition is the drop in the measured response relative to a control, in per cent. The term inhibition in vivo denotes the percentage by which the read-out fell short of the control.
